In ChEMBL document CHEMBL4619773, “Chemoreactive-Inspired Discovery of Influenza A Virus Dual Inhibitor to Block Hemagglutinin-Mediated Adsorption and Membrane Fusion” (J Med Chem, 2020) one finds inhibition data, which are given here for 1 compound.

Assay [1] concerns Influenza A virus (A/Puerto Rico/8/1934(H1N1)). Description: Inhibition of Hemagglutinin T30N/E233D/T359A mutant in Influenza A virus (A/Puerto Rico/8/1934(H1N1))/H1N1 pseudovirus infected in 293FT cells assessed as reduction in virus infection at 50 ug/ml pre-treated with virus before infection and measured after 48 hrs by inverted fluorescence microscopy. It counts as cell-based. The procedure, abridged: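 GFP-reporter lentiviral pseudoviruses bearing PR8 wild-type or mutant (T30N/E233D/T359A or T359A) HA plus NA were produced in 293FT cells. Pseudovirus was pretreated with 50 µg/ml compound for 1 h at 37 °C before infection. GFP-positive cells were counted by fluorescence microscopy at 48 h p.i.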

Assay [2] shares this test system. Description: Inhibition of Hemagglutinin T359A mutant in Influenza A virus (A/Puerto Rico/8/1934(H1N1))/H1N1 pseudovirus infected in 293FT cells assessed as reduction in virus infection at 50 ug/ml pre-treated with virus before infection and measured after 48 hrs by inverted fluorescence microscopy. It counts as cell-based. The gist of the method: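 PR8 pseudoviruses (IAV-GFP) carrying wild-type HA or a mutant HA (T30N/E233D/T359A or T359A) were made in 293FT cells by co-transfecting HA, NA, HIV backbone and GFP reporter plasmids, and supernatants were harvested at 48 h. Pseudovirus was pretreated with compound at 50 µg/ml for 1 h at 37 °C before infection. Infected GFP-positive cells were viewed by fluorescence microscopy 48 h p.i.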

Active and inactive are the calls of the source. The calls are words filed in the database; no cut-off is given here.

Regarding `CC(=O)c1cc(C)c(O)c(Cc2[nH]c3ccccc3c2Cc2c(O)c(C)cc(C(C)=O)c2O)c1O`, the inhibition result in assay [1] and in assay [2] was “inactive” in each case.
